Measurements from ChEMBL document CHEMBL4390651, “Indole based antimalarial compounds targeting the melatonin pathway: Their design, synthesis and biological evaluation” (Eur J Med Chem, 2019).
The source made the active and inactive calls. The rule behind the calls is not given here.

Legend:
[1] = system: Plasmodium falciparum; assay: Antimalarial activity against schizont stage of Plasmodium falciparum 3D7 infected in human erythrocytes assessed as parasite survival level at 10 uM incubated for 48 hrs by Giemsa staining-based microscopic analysis (reference value: 5 +/- 7.07%); assay type: functional; details: 3D7, 48 h
[2] = system: Plasmodium falciparum; assay: Antimalarial activity against synchronized ring stage of Plasmodium falciparum 3D7 infected in human erythrocytes assessed as inhibition of parasite growth at 10 uM incubated for 0 to 48 hrs by Giemsa staining-based microscopic analysis; assay type: functional
Method in brief: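 3D7 was sorbitol-synchronized to ring stage at 1% parasitemia, cultured in human O+ erythrocytes (5% hematocrit, RPMI 1640/albumax, 37 °C, low-O2 gas), and exposed for 48 h, with DMSO as control. Giemsa smears at 0, 12, 24, 36 and 48 h gave parasitemia and stage morphology. Mean ± SD of three independent experiments.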

[3] = Stability of the compound in 0.01 N HCL at pH 2.0 assessed as compound remaining at 1 mg/ml incubated for 0 to 24 hrs by HPLC analysis relative to control; assay type: physicochemical; details: for Stability: buffer
Method in brief: (§1)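 Compound stock in acetonitrile was added to 1.0 mL of fresh 0.01 N HCl (pH 2.0) or phosphate buffer (pH 7.4), held at 37 °C, and the amount remaining was measured by HPLC at intervals from 0 to 24 h.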

[4] = system: Plasmodium falciparum; assay: Antimalarial activity against synchronized ring stage of Plasmodium falciparum 3D7 infected in human erythrocytes assessed as inhibition of parasite growth incubated for 48 hrs by Giemsa staining-based microscopic analysis; assay type: functional, organism-based; details: 3D7, 48 h
Method in brief: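 Sorbitol-synchronized ring-stage 3D7 in human O+ erythrocytes was exposed to four concentrations (1, 5, 10 and 20) for 48 h. Parasitemia was counted on Giemsa smears and IC50 taken from the dose-response curve. Mean ± SD of three independent experiments.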

[5] = biological target: Melatonin receptor type 1A (Homo sapiens) (UniProt P48039); assay: Inhibition of human MTNR1 receptor at 500 nM to 5 uM using TMB as substrate preincubated for 1 hr followed by substrate addition by ELISA relative to control
Sequence of Melatonin receptor type 1A (Homo sapiens) (P48039 whole entry): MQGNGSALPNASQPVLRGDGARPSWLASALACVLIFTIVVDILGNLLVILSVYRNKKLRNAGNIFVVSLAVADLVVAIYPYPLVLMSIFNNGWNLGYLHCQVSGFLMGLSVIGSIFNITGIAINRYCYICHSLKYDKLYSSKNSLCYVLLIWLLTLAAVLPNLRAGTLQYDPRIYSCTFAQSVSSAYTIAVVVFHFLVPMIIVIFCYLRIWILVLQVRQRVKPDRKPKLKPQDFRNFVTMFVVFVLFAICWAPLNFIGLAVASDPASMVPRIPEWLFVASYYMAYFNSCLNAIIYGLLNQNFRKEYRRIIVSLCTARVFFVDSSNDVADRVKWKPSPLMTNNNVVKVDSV
Method in brief: (§2)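 ELISA kit format: compounds incubated 1 h with MTNR1 receptor (5 ng/mL), melatonin as control. TMB substrate, stop solution, OD read at 450 nm; expressed as % inhibition.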

[6] = system: Plasmodium falciparum; assay: Antimalarial activity against trophozoite stage of Plasmodium falciparum 3D7 infected in human erythrocytes assessed as parasite survival level at 10 uM incubated for 48 hrs by Giemsa staining-based microscopic analysis (reference value: 43.65 +/- 5.16%); assay type: functional; details: 3D7, 48 h
[7] = system: Plasmodium falciparum; assay: Antimalarial activity against schizont stage of Plasmodium falciparum 3D7 infected in human erythrocytes assessed as parasite survival level at 10 uM measured immediately at 0 hrs by Giemsa staining-based microscopic analysis (reference value: 0%); assay type: functional; details: 3D7, 0 h
[8] = system: Plasmodium falciparum; assay: Antimalarial activity against trophozoite stage of Plasmodium falciparum 3D7 infected in human erythrocytes assessed as parasite survival level at 10 uM measured immediately at 0 hrs by Giemsa staining-based microscopic analysis (reference value: 3.55 +/- 5.02%); assay type: functional; details: 3D7, 0 h
[9] = Stability of the compound in phosphate buffer at pH 7.4 assessed as compound remaining at 1 mg/ml incubated for 0 to 24 hrs by HPLC analysis relative to control; assay type: physicochemical; details: for remaining at 1 mg/ml: phosphate buffer, read-out: Stability; method in brief: as §1
[10] = system: Plasmodium falciparum; assay: Antimalarial activity against ring stage of Plasmodium falciparum 3D7 infected in human erythrocytes assessed as parasite survival level at 10 uM measured immediately at 0 hrs by Giemsa staining-based microscopic analysis (reference value: 96.4 +/- 5.09%); assay type: functional; details: 3D7, 0 h
[11] = system: Plasmodium falciparum; assay: Antimalarial activity against chloroquine resistant Plasmodium falciparum RKL9 infected in human erythrocytes assessed as reduction in parasitemia incubated for 0 to 48 hrs by Giemsa staining-based microscopic analysis; assay type: functional, organism-based
Method in brief: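 Sorbitol-synchronized ring-stage culture at 1% parasitemia, 5% hematocrit in human O+ erythrocytes (RPMI 1640, 0.5% albumax, hypoxanthine, gentamicin; 37 °C, 5% CO2/5% O2/90% N2). Compounds at […] for 48 h. Parasitemia counted on Giemsa-stained smears at 0 and 48 h. DMSO control. Mean of three independent experiments ±SD.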

[12] = system: Plasmodium falciparum; assay: Antimalarial activity against ring stage of Plasmodium falciparum 3D7 infected in human erythrocytes assessed as parasite survival level at 10 uM incubated for 48 hrs by Giemsa staining-based microscopic analysis (reference value: 51.3 +/- 1.83%); assay type: functional; details: 3D7, 48 h
[13] = system: Plasmodium falciparum; assay: Antimalarial activity against troph stage of Plasmodium falciparum infected in human erythrocytes assessed as protection against melatonin-induced parasite synchronization by measuring parasitemia 1 uM measured immediately by Giemsa staining-based microscopic analysis (reference value: 52.50 +/- 0.70%); assay type: functional
[14] = system: Plasmodium falciparum; assay: Antimalarial activity against ring stage of Plasmodium falciparum infected in human erythrocytes assessed as protection against melatonin-induced parasite synchronization by measuring parasitemia 5 uM incubated for 48 hrs by Giemsa staining-based microscopic analysis (reference value: 11.80 +/- 9.19%); assay type: functional
[15] = system: Plasmodium falciparum; assay: Antimalarial activity against ring stage of Plasmodium falciparum infected in human erythrocytes assessed as protection against melatonin-induced parasite synchronization by measuring parasitemia 1 uM incubated for 48 hrs by Giemsa staining-based microscopic analysis (reference value: 11.80 +/- 9.19%); assay type: functional
[16] = biological target: Melatonin receptor type 1A (Homo sapiens) (UniProt P48039); assay: Inhibition of human MTNR1 receptor at 500 nM using TMB as substrate preincubated for 1 hr followed by substrate addition by ELISA relative to control; method in brief: as §2
[17] = system: Plasmodium falciparum; assay: Antimalarial activity against troph stage of Plasmodium falciparum infected in human erythrocytes assessed as protection against melatonin-induced parasite synchronization by measuring parasitemia 5 uM incubated for 48 hrs by Giemsa staining-based microscopic analysis (reference value: 88.20 +/- 9.19%); assay type: functional
[18] = system: Plasmodium falciparum; assay: Antimalarial activity against mixed stage of Plasmodium falciparum infected in human erythrocytes assessed as protection against melatonin-induced parasite synchronization by measuring parasitemia at 1 uM incubated for 48 hrs by Giemsa staining-based microscopic analysis (reference value: 4.76 +/- 0.61%); assay type: functional
[19] = system: Plasmodium falciparum; assay: Antimalarial activity against schizont stage of Plasmodium falciparum infected in human erythrocytes assessed as protection against melatonin-induced parasite synchronization by measuring parasitemia 1 uM measured immediately by Giemsa staining-based microscopic analysis (reference value: 23.25 +/- 0.35%); assay type: functional
[20] = system: Plasmodium falciparum; assay: Antimalarial activity against ring stage of Plasmodium falciparum infected in human erythrocytes assessed as protection against melatonin-induced parasite synchronization by measuring parasitemia 1 uM measured immediately by Giemsa staining-based microscopic analysis (reference value: 23.90 +/- 0.84%); assay type: functional
[21] = system: Plasmodium falciparum; assay: Antimalarial activity against schizont stage of Plasmodium falciparum infected in human erythrocytes assessed as protection against melatonin-induced parasite synchronization by measuring parasitemia 1 uM incubated for 48 hrs by Giemsa staining-based microscopic analysis (reference value: 0%); assay type: functional
[22] = system: Plasmodium falciparum; assay: Antimalarial activity against schizont stage of Plasmodium falciparum infected in human erythrocytes assessed as protection against melatonin-induced parasite synchronization by measuring parasitemia 5 uM measured immediately by Giemsa staining-based microscopic analysis (reference value: 23.25 +/- 0.35%); assay type: functional
[23] = system: Plasmodium falciparum; assay: Antimalarial activity against mixed stage of Plasmodium falciparum infected in human erythrocytes assessed as protection against melatonin-induced parasite synchronization by measuring parasitemia at 5 uM measured immediately at 0 hrs by Giemsa staining-based microscopic analysis (reference value: 1.05 +/- 0.07%); assay type: functional
[24] = system: Plasmodium falciparum; assay: Antimalarial activity against mixed stage of Plasmodium falciparum infected in human erythrocytes assessed as protection against melatonin-induced parasite synchronization by measuring parasitemia at 1 uM measured immediately at 0 hrs by Giemsa staining-based microscopic analysis (reference value: 1.05 +/- 0.07%); assay type: functional
[25] = system: Plasmodium falciparum; assay: Antimalarial activity against schizont stage of Plasmodium falciparum infected in human erythrocytes assessed as protection against melatonin-induced parasite synchronization by measuring parasitemia 5 uM incubated for 48 hrs by Giemsa staining-based microscopic analysis (reference value: 0%); assay type: functional
[26] = system: Plasmodium falciparum; assay: Antimalarial activity against troph stage of Plasmodium falciparum infected in human erythrocytes assessed as protection against melatonin-induced parasite synchronization by measuring parasitemia 5 uM measured immediately by Giemsa staining-based microscopic analysis (reference value: 52.50 +/- 0.70%); assay type: functional
[27] = biological target: Melatonin receptor type 1A (Homo sapiens) (UniProt P48039); assay: Inhibition of human MTNR1 receptor at 5 uM using TMB as substrate preincubated for 1 hr followed by substrate addition by ELISA relative to control; method in brief: as §2
[28] = system: Plasmodium falciparum; assay: Antimalarial activity against ring stage of Plasmodium falciparum infected in human erythrocytes assessed as protection against melatonin-induced parasite synchronization by measuring parasitemia 5 uM measured immediately by Giemsa staining-based microscopic analysis (reference value: 23.90 +/- 0.84%); assay type: functional
[29] = system: Plasmodium falciparum; assay: Antimalarial activity against mixed stage of Plasmodium falciparum infected in human erythrocytes assessed as protection against melatonin-induced parasite synchronization by measuring parasitemia at 5 uM incubated for 48 hrs by Giemsa staining-based microscopic analysis (reference value: 4.76 +/- 0.61%); assay type: functional
[30] = system: Plasmodium falciparum; assay: Antimalarial activity against troph stage of Plasmodium falciparum infected in human erythrocytes assessed as protection against melatonin-induced parasite synchronization by measuring parasitemia 1 uM incubated for 48 hrs by Giemsa staining-based microscopic analysis (reference value: 88.20 +/- 9.19%); assay type: functional
[31] = biological target: Melatonin receptor type 1A (Homo sapiens) (UniProt P48039); assay: Inhibition of human MTNR1 receptor at 1 uM using TMB as substrate preincubated for 1 hr followed by substrate addition by ELISA relative to control; method in brief: as §2
[32] = system: Plasmodium falciparum; assay: Antimalarial activity against Plasmodium falciparum 3D7 ring stage synchronized forms infected in human erythrocytes assessed as inhibition of parasite proliferation at 5 uM incubated for 48 hrs by Giemsa-staining method; assay type: functional; details: 3D7, 48 h
Method in brief: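 P. falciparum 3D7 grown in human O+ erythrocytes at 5% hematocrit in RPMI 1640 with NaHCO3, albumax, gentamicin and hypoxanthine, at 37 °C under 90% N2/5% CO2/5% O2. Single-concentration screen read as % inhibition of parasite proliferation. Mean of three experiments, each in triplicate.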

Compound	survival at 10 µM [1]	growth inhibition (GI) [2]	IC50 [4]	survival at 10 µM [6]	survival at 10 µM [7]	survival at 10 µM [8]	survival at 10 µM [10]	inhibition [11]	survival at 10 µM [12]	Stability [3]	Activity [13]	Activity [14]	Activity [15]	inhibition [16]	Activity [17]	Activity [18]	Activity [19]	Activity [20]	Activity [21]	Activity [22]	further results
CC/N=C(/c1ccc(C)cc1)c1[nH]c2ccccc2c1CCNC(=O)OC	2.5%	Active	4280 nM	97.5%	0%	7%	93%	Dose dependent effect	0%	–	–	–	–	–	–	–	–	–	–	–	remaining at 1 mg/ml ([3]; 0.01 N HCl, read-out: Stability): 20%; inhibition [5]: inactive; Stability ([9]; buffer): Unstable
C/N=C(/c1cc(C(F)(F)F)cc(C(F)(F)F)c1)c1[nH]c2ccc(OC)cc2c1CCNC(=O)OC	0%	Active	740 nM	95%	0%	5%	95%	Dose dependent effect	4.95%	Unstable	53.8%	27.25%	18%	75%	70.9%	2.8%	22.95%	24.2%	2.9%	21.85%	remaining at 1 mg/ml [9]: 60%; Activity [23]: 1.1%; Activity [24]: 1.15%; Activity [25]: 1.85%; Activity [26]: 53.25%; inhibition [27]: 85%; Activity [28]: 24.1%; Activity [29]: 1.65%; Activity [30]: 79.1%
CC/N=C(/c1cc(C(F)(F)F)cc(C(F)(F)F)c1)c1[nH]c2ccc(OC)cc2c1CCNC(=O)OC	14%	Active	2730 nM	17.5%	0.5%	7%	92.5%	Dose dependent effect	68.5%	Unstable	–	–	–	60%	–	–	–	–	–	–	remaining at 1 mg/ml [9]: 60%; inhibition [27]: 70%; inhibition [31]: 80%
CC(=O)NCCc1c(Cc2ccccc2)[nH]c2ccccc12 [LUZINDOLE]	0%	Active	–	38.4%	0.5%	8%	91.5%	–	61.6%	–	50.5%	21.97%	19.1%	–	77.15%	2.88%	25.8%	23%	0%	24%	Activity [23]: 1.03%; Activity [24]: 1.1%; inhibition at 5 µM [32]: 48%; Activity [25]: 0.88%; Activity [26]: 51.9%; Activity [28]: 23.75%; Activity [29]: 2.56%; Activity [30]: 80.9%
